From ChEMBL document CHEMBL1143023, “Chemical synthesis and biological activities of 16alpha-derivatives of 5alpha-androstane-3alpha,17beta-diol as antiandrogens” (2007)
Calls of active or inactive are those of the source. The rule behind the calls is not given here.

Columns and labels:
[1] = Inhibition of DHT-stimulated proliferation of androgen sensitive AR+ Shionogi cells at 0.1 uM; type: functional; conditions: Mus musculus
[2] = Inhibition of DHT-stimulated proliferation of androgen sensitive AR+ Shionogi cells at 1 uM; type: functional; conditions: Mus musculus
[3] = Proliferative activity on androgen sensitive AR+ Shionogi cells at 0.1 uM relative to DHT; type: functional, Mus musculus
Summary of the method: (§1)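 AR+ Shionogi cells were given test compound alone, without DHT, for 10 days. Growth was read as DNA content by a modified Fiszer-Szafarz method. Stimulation % = 100 × [DNA(compound) − DNA(control)]/[DNA(DHT) − DNA(control)], with 0.3 nM DHT set as 100%. One experiment in triplicate.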

PC-3 [4] = experiment: Reduction of non-androgen sensitive AR- PC3 cell growth at 0.3 uM; type: functional, cell-based
Summary of the method: (§2)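 PC-3 human prostate carcinoma (AR−) cells from passage 28 were allowed to adhere for 24 h. Medium was then changed to MEM with 2% charcoal-stripped FBS containing compound from 1000-fold ethanol stocks; the vehicle control was 0.1% EtOH. Cells grew 9 days at 37 °C, 5% CO2, with medium changes every 2–3 days. DNA content was measured; triplicate wells.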

PC-3 [5] = experiment: Reduction of non-androgen sensitive AR- PC3 cell growth at 1 uM; type: functional, cell-based; summary of the method: as §2
[6] = Stimulation of androgen sensitive AR+ Shionogi cell proliferation at 1 uM; type: functional, Mus musculus; summary of the method: as §1

## CC(C)(O)C(=O)Nc1ccc([N+](=O)[O-])c(C(F)(F)F)c1 [HYDROXYFLUTAMIDE]
[1]
  inhibition at 0.1 µM: 67%
[2]
  inhibition at 1 µM: 100%
[3]
  Activity: 0%

## C[C@]12CCC(=O)C[C@@H]1CC[C@@H]1[C@@H]2CC[C@]2(C)[C@@H](O)[C@H](CCCOCc3ccc(Br)cc3)C[C@@H]12
[1]
  inhibition at 0.1 µM: 0%
[2]
  inhibition at 1 µM: 0%
[3]
  Activity: 153%

## C[C@]12CC[C@H]3[C@@H](CCC4CC(=O)CC[C@@]43C)[C@@H]1C[C@@H](CCCI)[C@@H]2O (stereo partly specified)
[1]
  inhibition at 0.1 µM: 41%
[2]
  inhibition at 1 µM: 76%
[3]
  Activity: 22%

## C[C@]12CCC(=O)C[C@@H]1CC[C@@H]1[C@@H]2CC[C@]2(C)[C@@H](O)[C@H](CCCSC#N)C[C@@H]12
[1]
  inhibition at 0.1 µM: 0%
[2]
  inhibition at 1 µM: 45%
[3]
  Activity: 21%

## C[C@]12CC[C@H]3[C@@H](CCC4CC(=O)CC[C@@]43C)[C@@H]1C[C@@H](CCCCl)[C@@H]2O (stereo partly specified)
PC-3 [4]
  Activity: inactive
[1]
  inhibition at 0.1 µM: 44%
[2]
  inhibition at 1 µM: 42%
PC-3 [5]
  Activity: inactive
[3]
  Activity: 36%
[6]
  Activity: 52%

## C[C@]12CC[C@H]3[C@@H](CCC4CC(=O)CC[C@@]43C)[C@@H]1C[C@@H](CCCN=[N+]=[N-])[C@@H]2O (stereo partly specified)
[1]
  inhibition at 0.1 µM: 73%
[2]
  inhibition at 1 µM: 58%
[3]
  Activity: 33%

## CO[C@@H]1CC[C@@]2(C)[C@@H](CC[C@@H]3[C@@H]2CC[C@]2(C)[C@@H](O)[C@H](CCCI)C[C@@H]32)C1
[1]
  inhibition at 0.1 µM: 0%
[2]
  inhibition at 1 µM: 46%
[3]
  Activity: 0%

## C[C@]12CC[C@@H](O)C[C@@H]1CC[C@@H]1[C@@H]2CC[C@]2(C)[C@@H](O)[C@H](CCCN=[N+]=[N-])C[C@@H]12
[1]
  inhibition at 0.1 µM: 58%
[2]
  inhibition at 1 µM: 89%
[3]
  Activity: 0%

## C[C@]12CC[C@H]3[C@@H](CCC4CC(=O)CC[C@@]43C)[C@@H]1C[C@@H](CCCO)[C@@H]2O (stereo partly specified)
[1]
  inhibition at 0.1 µM: 54%
[2]
  inhibition at 1 µM: 46%
[3]
  Activity: 9%

## C[C@]12CC[C@@H](O)C[C@@H]1CC[C@@H]1[C@@H]2CC[C@]2(C)[C@@H](O)[C@H](CCCN)C[C@@H]12
[1]
  inhibition at 0.1 µM: 0%
[2]
  inhibition at 1 µM: 0%
[3]
  Activity: 1%

## C[C@]12CC[C@@H](O)C[C@@H]1CC[C@@H]1[C@@H]2CC[C@]2(C)[C@@H](O)[C@H](CCCSC#N)C[C@@H]12
[1]
  inhibition at 0.1 µM: 2%
[2]
  inhibition at 1 µM: 50%
[3]
  Activity: 5%

## C[C@]12CC[C@@H](O)C[C@@H]1CC[C@@H]1[C@@H]2CC[C@]2(C)[C@@H](O)[C@H](CCCOCc3ccc(Br)cc3)C[C@@H]12
[1]
  inhibition at 0.1 µM: 0%
[2]
  inhibition at 1 µM: 7%
[3]
  Activity: 163%

## C[C@]12CC[C@@H](O)C[C@@H]1CC[C@@H]1[C@@H]2CC[C@]2(C)[C@@H](O)[C@H](CCCCl)C[C@@H]12
PC-3 [4]
  Activity: inactive
[1]
  inhibition at 0.1 µM: 67%
[2]
  inhibition at 1 µM: 94%
PC-3 [5]
  Activity: inactive
[3]
  Activity: 0%

## C[C@]12CC[C@@H](O)C[C@@H]1CC[C@@H]1[C@@H]2CC[C@]2(C)[C@@H](O)[C@H](CCCI)C[C@@H]12
[1]
  inhibition at 0.1 µM: 36%
[2]
  inhibition at 1 µM: 90%
[3]
  Activity: 0%

## C[C@]12CC[C@@H](O)C[C@@H]1CC[C@@H]1[C@@H]2CC[C@]2(C)[C@@H](O)[C@H](CCCBr)C[C@@H]12
[1]
  inhibition at 0.1 µM: 46%
[2]
  inhibition at 1 µM: 80%
[3]
  Activity: 0%

## C[C@]12CC[C@@H](O)C[C@@H]1CC[C@@H]1[C@@H]2CC[C@]2(C)[C@@H](O)[C@H](CCCF)C[C@@H]12
[1]
  inhibition at 0.1 µM: 44%
[2]
  inhibition at 1 µM: 70%
[3]
  Activity: 0%

## C[C@]12CC[C@@H](O)C[C@@H]1CC[C@@H]1[C@@H]2CC[C@]2(C)[C@@H](O)[C@H](CCCO)C[C@@H]12
[1]
  inhibition at 0.1 µM: 16%
[2]
  inhibition at 1 µM: 35%
[3]
  Activity: 0%
